Data from ChEMBL document CHEMBL2086241, “Molecular modeling, synthesis and screening of some new 4-thiazolidinone derivatives with promising selective COX-2 inhibitory activity” (Eur J Med Chem, 2012).

Columns and labels:
[1] = molecular target: T1, Prostaglandin G/H synthase 1 (Ovis aries, UniProt P05979); assay: Inhibition of ovine COX1 assessed as inhibition of PGF2alpha production from PGH2 by enzyme immuno assay
T1 sequence (P05979 whole entry): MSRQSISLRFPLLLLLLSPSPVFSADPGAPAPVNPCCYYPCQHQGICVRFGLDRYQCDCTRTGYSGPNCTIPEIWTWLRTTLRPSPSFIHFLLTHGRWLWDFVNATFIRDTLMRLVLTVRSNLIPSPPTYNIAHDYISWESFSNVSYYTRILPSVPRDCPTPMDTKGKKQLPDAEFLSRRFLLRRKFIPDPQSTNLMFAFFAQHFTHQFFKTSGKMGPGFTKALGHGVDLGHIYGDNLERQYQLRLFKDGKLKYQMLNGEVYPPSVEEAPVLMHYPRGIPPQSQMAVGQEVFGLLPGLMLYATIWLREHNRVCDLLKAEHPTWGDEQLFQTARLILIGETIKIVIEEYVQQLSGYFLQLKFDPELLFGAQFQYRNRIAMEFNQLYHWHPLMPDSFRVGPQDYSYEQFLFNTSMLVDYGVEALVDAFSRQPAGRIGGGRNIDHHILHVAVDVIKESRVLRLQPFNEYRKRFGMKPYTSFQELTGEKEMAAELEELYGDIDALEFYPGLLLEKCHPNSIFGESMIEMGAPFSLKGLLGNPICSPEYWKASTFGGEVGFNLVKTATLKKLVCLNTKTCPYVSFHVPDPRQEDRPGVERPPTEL
Procedure, shortened: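 Ovine COX-1 in Tris-HCl buffer, pH 8.0, with heme, preincubated 10 min at 37 °C. Arachidonic acid started the reaction, which was stopped after 2 min with 1 M HCl. PGH₂ was reduced to PGF2α with stannous chloride, and PGF2α was quantified by competitive EIA with an AChE tracer and Ellman's reagent. IC50 came from concentration–inhibition curves, duplicate determinations.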

[2] = molecular target: T2, Prostaglandin G/H synthase 2 (Homo sapiens, UniProt P35354); assay: Inhibition of human recombinant COX2 assessed as inhibition of PGF2alpha production from PGH2 by enzyme immunoassay
T2 sequence (P35354 whole entry): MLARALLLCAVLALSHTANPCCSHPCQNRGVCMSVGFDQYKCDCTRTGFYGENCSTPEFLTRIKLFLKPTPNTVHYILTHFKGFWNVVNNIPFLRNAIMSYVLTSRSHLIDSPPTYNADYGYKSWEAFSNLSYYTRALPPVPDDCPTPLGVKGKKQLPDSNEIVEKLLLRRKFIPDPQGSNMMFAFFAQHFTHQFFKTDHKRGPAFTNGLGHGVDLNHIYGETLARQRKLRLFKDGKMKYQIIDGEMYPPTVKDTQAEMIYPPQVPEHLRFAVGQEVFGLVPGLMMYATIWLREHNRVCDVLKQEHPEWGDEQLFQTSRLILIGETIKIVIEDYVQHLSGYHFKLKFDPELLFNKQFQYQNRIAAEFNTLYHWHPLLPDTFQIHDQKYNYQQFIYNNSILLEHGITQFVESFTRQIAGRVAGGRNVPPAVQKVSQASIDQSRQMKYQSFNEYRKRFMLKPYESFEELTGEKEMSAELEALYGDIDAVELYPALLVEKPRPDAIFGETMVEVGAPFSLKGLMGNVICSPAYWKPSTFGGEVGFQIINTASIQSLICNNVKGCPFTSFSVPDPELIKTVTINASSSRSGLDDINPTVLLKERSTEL

[3] = Selectivity index, ratio of IC50 for ovine COX1 to IC50 for human recombinant COX2

SMILES | IC50 [1] | IC50 [2] | Ratio IC50 [3]
NS(=O)(=O)c1ccc(NN2C(=O)CSC2c2ccccc2)cc1 (stereo not given) | 96.4 µM | 78.2 µM | 1.23
Cc1ccc(C2SCC(=O)N2Nc2ccc(S(N)(=O)=O)cc2)cc1 (stereo not given) | 85.5 µM | 24.5 µM | 3.49
CS(=O)(=O)c1ccc(NN2C(=O)CSC2c2ccc(Cl)cc2)cc1 (stereo not given) | 83 µM | 122 µM | 0.68
CS(=O)(=O)c1ccc(NN2C(=O)CSC2c2ccc(C(F)(F)F)cc2)cc1 (stereo not given) | 61.1 µM | 37.8 µM | 1.61

Continued, values first:

IC50 [1] | IC50 [2] | Ratio IC50 [3] | SMILES
105 µM | 14.4 µM | 7.27 | Cc1ccc(C2SCC(=O)N2Nc2ccc(S(C)(=O)=O)cc2)cc1 (stereo not given)
38.9 µM | 45.5 µM | 0.85 | NS(=O)(=O)c1ccc(NN2C(=O)CSC2c2ccc(Cl)cc2)cc1 (stereo not given)
42.1 µM | 63 µM | 0.67 | NS(=O)(=O)c1ccc(NN2C(=O)CSC2c2ccc(F)cc2)cc1 (stereo not given)
63.2 µM | 20 µM | 3.16 | CS(=O)(=O)c1ccc(NN2C(=O)CSC2c2ccccc2)cc1 (stereo not given)
54.5 µM | 51.8 µM | 1.05 | NS(=O)(=O)c1ccc(NN2C(=O)CSC2c2ccc(C(F)(F)F)cc2)cc1 (stereo not given)
62.7 µM | 45.4 µM | 1.38 | CS(=O)(=O)c1ccc(NN2C(=O)CSC2c2ccc(F)cc2)cc1 (stereo not given)
